Compound activity (PubChem)
An excerpt weighted towards active compounds, which were near 4.2% of everything screened.
Autophagy HCS: autophagy modulation, high-content screen; MEF GFP-LC3 puncta imaging; test concentration mostly 10 µM; calls only at 10 µM (by protocol); hit rate 0.98% among 190,000; AID 463193;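 active = percentage of spot-positive cells more than 3 SD above its plate mean, without a fluorescence outlier flag or 80% toxicity; inconclusive = no clear call, values can overlap the other calls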
Rad51 HR inh: blocks human Rad51 in homologous recombination; AID 1385; hRad51 DNA strand exchange, fluorescence dequenching; inhibition, % at 10 µM; hit rate 0.085% among 200,000; Q06609;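 active = inhibition above 40% at the single screening dose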
Target sequence (Q06609 whole entry, looked up): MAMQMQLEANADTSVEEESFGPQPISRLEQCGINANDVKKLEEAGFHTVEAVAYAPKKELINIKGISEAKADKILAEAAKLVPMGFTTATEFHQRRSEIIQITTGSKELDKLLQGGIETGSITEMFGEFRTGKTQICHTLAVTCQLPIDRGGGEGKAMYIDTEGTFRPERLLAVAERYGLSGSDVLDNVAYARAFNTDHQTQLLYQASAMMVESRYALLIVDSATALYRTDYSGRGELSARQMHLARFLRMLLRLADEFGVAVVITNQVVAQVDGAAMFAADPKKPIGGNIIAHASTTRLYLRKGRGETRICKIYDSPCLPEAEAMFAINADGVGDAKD
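Material: hRad51 filaments on single-stranded DNA; Reagent: Donor/quencher-labelled 47-bp dsDNA substrate; Compound: 10 µM final, single point; Schedule: 37 °C 15-min filament assembly, 30-min compound preincubation, 15-min exchange; Technique: FRET fluorescence, excitation 485 nm, emission 520 nm; Benchmarks: control wells and blank wells on each plate.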
KCC2 mod: KCC2 (human) Cl- transport modulation | Q9H2X9 | KCC2 cells, thallium flux FluoZin-2 fluorescence | B-score of Tl+ flux slope (higher = more flux/activation; lower = inhibition) at 10 µM | hit rate 2.2% among 190,000 | AID 1456;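 active = thallium flux slope and its plate-corrected score both differing from the plate sample mean at a set confidence after two filtering rounds, in either direction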;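 note: slope of fluorescence scaled to starting intensity during 10 to 20 s after thallium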
SKKanGAS inh: inhibitors of SKKanGAS S. pyogenes growth in kanamycin (SK-promoter or general growth effect); BacTiter-Glo, 6 h; inhibition, % at 7.5 µM; hit rate 1.3% among 300,000;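 active = mean replicate score, as percent of positive control median, at least 50; inconclusive = mean below 50 but one replicate at or above 50; inactive = mean and every replicate below 50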;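 note: strain carries kanamycin resistance gene driven by streptokinase promoter and grows in 40 µg/ml kanamycin; loss of luminescence reflects streptokinase promoter inhibition or plain growth inhibition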
Ins promoter up: MIN6 insulin promoter up-regulation. hit rate 0.3% among 190,000. z-score at 5 µM. MIN6 insulin promoter-GFP reporter, high-content imaging; hits give high values. AID 1625;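 active = z-score above 3 at 5 µM with at least 500 cells counted in the well; inconclusive = wells under 500 cells, flagged as cytotoxic or low count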
WT yeast gro inh: growth inhibition of WT yeast, mitochondrial fusion screen. hit rate 2.1% among 190,000. inhibition, % at 10 µM. mitochondrial fusion phenotypic screen, WT strain; in the data active = inhibition above about 58%; tested in S. cerevisiae
Numbers stand for hits; i = inactive; ? = inconclusive; nt = not tested or not shown; + = active, no number.

SMILES | Autophagy HCS | Rad51 HR inh | KCC2 mod | SKKanGAS inh | Ins promoter up | WT yeast gro inh
CCCCCN(C(=O)CCC(=O)OCc1cccc(Br)c1)c1c(N)n(CCCC)c(=O)[nH]c1=O | nt | nt | nt | i | nt | nt
O=C(NC(=S)NCCCN1CCOCC1)c1cccc2ccccc12 | i | i | i | i | i | i
COCCn1c(SCC(=O)Nc2cc(C)on2)nnc1C(C)C | nt | nt | nt | i | nt | nt
COC(=O)CNC(c1ccccc1)c1cc(C)ccc1NC(=O)CNC(=O)OCc1ccccc1 (stereo not drawn) | i | i | i | i | i | i
CCCCC(=O)Nc1ccc(C(=O)Nc2ccc(S(=O)(=O)Nc3ccc(C)cc3)cc2)cc1 | i | i | i | i | i | i
S=C(NCCSCc1c(Cl)cccc1Cl)Nc1ccccc1 | i | i | i | nt | i | 81.6
O=[N+]([O-])c1ccc(C[n+]2cccc3ccc4cccnc4c32)cc1 | i | i | i | i | i | 59.0
CCOC(=S)SCC(=O)Nc1nc(-c2ccccc2)cs1 | i | i | i | i | i | 80
O=C(COc1ccc(S(=O)(=O)N2CCOCC2)cc1)NCC1CCCO1 (stereo not drawn) | nt | nt | nt | i | nt | nt
CC(C)(C)C(=O)CN1C(=O)NC2(CCCc3ccccc32)C1=O (stereo not drawn) | nt | nt | nt | i | nt | nt
CCN=C1SC(CC(N)=O)C(=O)N1CC (stereo not drawn) | i | i | i | i | i | i
COc1ccc(NC(=O)Oc2cc(C)ccc2C(C)C)cc1 | nt | i | i | i | i | nt
COc1ccc(-c2n[nH]c(C(F)(F)F)c2-c2cc3ccccc3o2)c(O)c1 | i | i | i | 99 | i | 94
CC(C)Cn1c(N)c(C(=O)NCC2CCCO2)c2nc3ccccc3nc21 (stereo not drawn) | i | i | i | i | i | 59.8
Cc1ccc(C(C(=O)NC(C)(C)C)N(Cc2cccs2)C(=O)c2csnn2)cc1 (stereo not drawn) | i | i | i | i | nt | nt
Cc1ccc(C(=O)NCCSCc2ccc(Cl)cc2Cl)cc1[N+](=O)[O-] | i | nt | i | i | i | i
COc1ccc(CN2CCNC(=O)C2CC(=O)N(C)CCCN2CCOCC2)cc1C (stereo not drawn) | nt | nt | nt | i | nt | nt
CCN(CC)c1ccc(C(=S)NCc2ccccc2)cc1 | i | i | i | i | i | 67.1
O=C(N/N=C/c1ccc2cccc(OCc3ccccc3)c2n1)c1ccc(Br)cc1 | i | i | 11 | i | i | i
O=C(Nc1nc(-c2ccc(Cl)s2)cs1)c1cccs1 | i | i | i | i | i | i
O=C(/C=C/c1ccc([N+](=O)[O-])cc1)NCCN1C(=O)S/C(=C\c2ccc(F)cc2)C1=O | i | nt | i | i | i | i
Cc1ccc(C(C(=O)NC(C)(C)C)N(Cc2cccs2)C(=O)c2ccc3c(c2)OCCO3)cc1 (stereo not drawn) | i | i | i | i | i | 71.5
Cc1ccc(-n2cccc2/C=C2/C(=N)N3C(=NC2=O)SN=C3S(C)(=O)=O)cc1Cl | i | i | i | nt | i | i
COc1cc2nc(=S)n3[nH]c(CCn4nc(C)cc4C)nc3c2cc1OC | i | i | i | 51 | i | i
S=C(NCCSCc1ccc(Cl)c(Cl)c1)Nc1ccccc1 | i | i | nt | 51.8 | nt | nt
SMILES | Autophagy HCS | Rad51 HR inh | KCC2 mod | SKKanGAS inh | Ins promoter up | WT yeast gro inh
CCN1CCN(Cc2ccc(NC(=O)c3cc(NC(=O)C(=O)c4c[nH]c5ccccc45)cc(OC)c3)cc2C(F)(F)F)CC1 | nt | i | i | 99 | i | nt
CCOc1ccc(NC(=O)CSc2nnc(-c3ccco3)n2C)cc1 | i | i | i | i | i | 95.3
O=C(/C=C/c1ccc(Cl)cc1Cl)NCCSCc1ccccc1 | i | i | i | i | nt | 59
O=C(Nc1ccc(N2CCCCC2)cc1)c1cccnc1 | i | i | i | i | 3.44 | i
CCCCn1c(N)c(C(=S)NC(=O)CC(C)C)c(=O)n(C)c1=O | i | nt | 24 | nt | i | i
Cc1cc(Cl)ccc1OCC(=O)Nc1ccc(CN2CCOCC2)cc1 | nt | nt | nt | i | nt | nt
C/C(=N\N(Cc1ccccc1)c1ccccc1)c1cccnc1 | i | i | i | i | i | i
CC(=O)c1c(C)c(C)c2n1CCn1c(C)ccc1-2 | nt | i | i | i | i | nt
CCCCc1nnc(NC(=O)c2ccc3[nH]c(=O)c(=O)[nH]c3c2)s1 | nt | nt | nt | i | nt | nt
C(=N\N(Cc1ccccc1)c1ccccc1)/c1cccnc1 | i | i | i | i | i | 74.2
O=C(NCc1ccccc1)c1ccc(C(=O)N(C2CCCCC2)C2CCCCC2)cc1 | i | i | i | i | i | 61.5
CC(=O)Cc1nsc(NC(=O)c2ccc(-c3cccc(C(F)(F)F)c3)o2)n1 | + | i | nt | i | i | i
CSCCC(NS(=O)(=O)c1ccccc1F)C(=O)NCc1ccncc1 (stereo not drawn) | nt | nt | nt | i | nt | nt
CC/C(=N/Nc1cccc(C)c1)c1cnnc(SC)n1 | + | nt | i | i | i | i
N#C/C(=C\c1ccc(F)c(Cl)c1)S(=O)(=O)c1ccccn1 | nt | i | i | i | nt | nt
O=C(Cn1nnc2ccccc21)c1ccc(Cl)cc1 | nt | i | i | i | i | nt
Cc1[nH]c2ccccc2c1/C=N/Nc1nc(Nc2ccc(F)cc2)nc(N2CCOCC2)n1 | + | i | nt | i | i | i
Cc1ccccc1-n1nc(CSc2nc3ccccc3[nH]2)c(-c2ccccc2)c1N | i | i | i | i | i | i
Cc1nn(CC(=O)Nc2ccc(Cl)cc2)c(=O)c2cc(-c3ccccc3)nn12 | nt | nt | nt | i | nt | nt
Cc1ccc(S(=O)(=O)N2CCC(C(=O)NNC(=O)c3ccccc3O)CC2)cc1C | nt | nt | nt | i | nt | nt
CCOC(=O)C1CCN(S(=O)(=O)c2c(C)[nH]c(=O)[nH]c2=O)CC1 | i | i | i | i | i | i
Nc1nc(Nc2ccccc2)nc(NC2CCCCC2)c1[N+](=O)[O-] | nt | nt | nt | 79 | nt | nt
COc1cccc(-c2csc(N3CCN(C(=O)Nc4ccc(Cl)cc4)CC3)n2)c1 | i | i | i | i | nt | 67.2
COc1ccc(NC(=O)Nc2ccc3c(c2)CCC3)cc1 | nt | nt | nt | i | nt | nt
CCOC(=O)N1CCN(C(=O)c2ccc(Oc3ccc([N+](=O)[O-])cc3)cc2)CC1 | i | i | i | i | i | i
SMILES | Autophagy HCS | Rad51 HR inh | KCC2 mod | SKKanGAS inh | Ins promoter up | WT yeast gro inh
COc1ccccc1NC(=O)COC(=O)C1CC2C=CC1C2 (stereo not drawn) | i | i | i | i | 3.01 | i
CCC(CC)c1nnc(NC(=O)c2ccc3ccccc3n2)s1 | i | i | 15.7 | 79.4 | i | 61.4
Cc1ccc(Nc2nnc(SCC(=O)Nc3cccc(S(=O)(=O)NC4=NCCCCC4)c3)s2)cc1 | i | i | i | i | nt | i
O=c1[nH]c(C2CCN(S(=O)(=O)c3ccc(S(=O)(=O)NC4CC4)cc3)CC2)nc2c1nnn2Cc1ccc(F)cc1 | nt | nt | nt | i | nt | nt
COc1cccc2c1C(=O)c1c(O)c3c(c(O)c1C2=O)C[C@@](O)(C(C)=O)C[C@@H]3O[C@H]1C[C@H](N)[C@H](O)[C@H](C)O1 | i | nt | i | nt | nt | 67
O=C(Cc1ccc(Cl)cc1)Nc1ccc(NC(=O)c2cccs2)cc1 | + | i | i | i | i | i
Cc1ccc(OCCn2ccnc2)c(C)c1 | nt | nt | nt | i | nt | nt
O=C1c2ccccc2C(=O)c2c(Nc3ccc(CCO)cc3)ccc(O)c21 | nt | i | i | 82.9 | i | nt
CCC(=O)/C=C1/Sc2ccccc2N1CC | i | i | i | i | nt | i
Cc1cccc(/C=C/C(=O)c2cc(Br)ccc(=O)c2O)c1 | i | i | 10.5 | 90.4 | i | i
